Experimental data reported in BindingDB's records for doi:10.1021/jm950541c (Georgia Institute of Technology, 1996).

What follows are molecules tested against T1, Calpain-2 catalytic subunit (Homo sapiens, UniProt P17655) (assay: Compound was evaluated for the inhibition of Cysteine protease Calpain 2).
T1 sequence (P17655 whole entry): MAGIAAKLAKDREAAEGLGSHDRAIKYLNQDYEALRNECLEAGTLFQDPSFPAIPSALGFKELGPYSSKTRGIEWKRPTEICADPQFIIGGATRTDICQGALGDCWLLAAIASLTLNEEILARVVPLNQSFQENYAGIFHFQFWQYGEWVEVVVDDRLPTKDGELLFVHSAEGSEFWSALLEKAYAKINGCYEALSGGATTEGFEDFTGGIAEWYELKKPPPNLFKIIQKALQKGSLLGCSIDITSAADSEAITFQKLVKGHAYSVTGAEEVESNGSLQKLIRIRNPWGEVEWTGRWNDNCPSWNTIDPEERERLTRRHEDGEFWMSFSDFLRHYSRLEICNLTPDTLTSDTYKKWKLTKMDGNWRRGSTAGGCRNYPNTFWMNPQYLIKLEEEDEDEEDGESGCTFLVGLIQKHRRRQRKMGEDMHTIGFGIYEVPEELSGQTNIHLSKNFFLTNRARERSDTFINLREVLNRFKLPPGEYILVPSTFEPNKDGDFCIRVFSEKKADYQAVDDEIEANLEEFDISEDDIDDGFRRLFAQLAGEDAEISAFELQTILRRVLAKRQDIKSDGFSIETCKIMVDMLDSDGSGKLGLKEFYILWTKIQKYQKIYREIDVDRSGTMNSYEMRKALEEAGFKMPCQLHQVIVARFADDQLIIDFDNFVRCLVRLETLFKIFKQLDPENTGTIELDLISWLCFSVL
Method in brief: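 Calpain assay in 25 mM Tris, pH 8.0, with 10 mM CaCl₂ and 5% DMSO. Suc-Leu-AMC hydrolysis was read as initial velocity (t = 30-60 s) after a 30 s delay, at room temperature. Five or more inhibitor concentrations (not above 2 × K_obs) were used at two fixed substrate levels. Ki came from Dixon plots (1/v vs I) averaged over triplicates.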

| Ki | SMILES |
| --- | --- |
| 590 nM | CCC(NC(=O)C(CC(C)C)NC(=O)OCc1ccccc1)C(=O)C(=O)NCC(O)c1cccc(Oc2ccccc2)c1 (centres undefined) [(1-{1-[2-Hydroxy-2-(3-phenoxy-phenyl)-ethylaminooxalyl]-propylcarbamoyl}-3-methyl-butyl)-carbamic acid benzyl ester] |
| 4600 nM | CCC(NC(=O)C(CC(C)C)NC(=O)OCc1ccccc1)C(=O)C(=O)NCc1nc2c(c(=O)n(C)c(=O)n2C)n1C (centres undefined) [{3-Methyl-1-[1-(1,3,7-trimethyl-2,6-dioxo-2,3,6,7-tetrahydro-1H-purin-8-ylmethyl)-aminooxalyl]-propylcarbamoyl}-butyl)-carbamic acid benzyl ester] |
| 76 nM | CCC(NC(=O)C(CC(C)C)NC(=O)OCc1ccccc1)C(=O)C(=O)NCCc1cccn1C (centres undefined) [(3-Methyl-1-{1-[2-(1-methyl-1H-pyrrol-2-yl)-ethylaminooxalyl]-propylcarbamoyl}-butyl)-carbamic acid benzyl ester] |
| 120 nM | CCC(NC(=O)C(CC(C)C)NC(=O)OCc1ccccc1)C(=O)C(=O)NCC(O)c1cccc(Oc2ccc(Cl)c(Cl)c2)c1 (centres undefined) [[1-(1-{2-[3-(3,4-Dichloro-phenoxy)-phenyl]-2-hydroxy-ethylaminooxalyl}-propylcarbamoyl)-3-methyl-butyl]-carbamic acid benzyl ester] |
| 290 nM | CC(C)CC(NC(=O)OCc1ccccc1)C(=O)NC(Cc1ccccc1)C(=O)C(=O)NCC(O)c1cccc(C(F)(F)F)c1 (centres undefined) [(1-{1-Benzyl-2-[2-hydroxy-2-(3-trifluoromethyl-phenyl)-ethylcarbamoyl]-2-oxo-ethylcarbamoyl}-3-methyl-butyl)-carbamic acid benzyl ester] |
| 160 nM | CCOC(CNC(=O)C(=O)C(CC)NC(=O)C(CC(C)C)NC(=O)OCc1ccccc1)OCC (centres undefined) [{1-[1-(2,2-Diethoxy-ethylaminooxalyl)-propylcarbamoyl]-3-methyl-butyl}-carbamic acid benzyl ester] |
| 74 nM | CC(C)CC(NC(=O)C(c1ccccc1)c1ccccc1)C(=O)NC(Cc1ccccc1)C(=O)C(=O)NCCCN1CCOCC1 (centres undefined) [2-Diphenylacetylamino-4-methyl-pentanoic acid [1-benzyl-2-(3-morpholin-4-yl-propylcarbamoyl)-2-oxo-ethyl]-amide] |
| 290 nM | CCC(NC(=O)C(CC(C)C)NC(=O)OCc1ccccc1)C(=O)C(=O)NCC(O)c1ccc(Oc2ccccc2)cc1 (centres undefined) [(1-{1-[2-Hydroxy-2-(4-phenoxy-phenyl)-ethylaminooxalyl]-propylcarbamoyl}-3-methyl-butyl)-carbamic acid benzyl ester] |
| 11000 nM | CCCC(NC(=O)C(CC(C)C)NC(=O)OCc1ccccc1)C(=O)C(=O)NCC(O)c1ccccc1 (centres undefined) [{1-[1-(2-Hydroxy-2-phenyl-ethylaminooxalyl)-butylcarbamoyl]-3-methyl-butyl}-carbamic acid benzyl ester] |
| 50 nM | CC(C)CC(NC(=O)OCc1ccccc1)C(=O)NC(Cc1ccccc1)C(=O)C(=O)NCC(O)c1ccccc1 (centres undefined) [{1-[1-Benzyl-2-(2-hydroxy-2-phenyl-ethylcarbamoyl)-2-oxo-ethylcarbamoyl]-3-methyl-butyl}-carbamic acid benzyl ester] |
| 1200 nM | CCNC(=O)C(=O)C(CC)NC(=O)C(CC(C)C)NC(=O)C(c1ccccc1)c1ccccc1 (centres undefined) [3-(2-Diphenylacetylamino-4-methyl-pentanoylamino)-2-oxo-pentanoic acid ethylamide] |
| 280 nM | CCC(NC(=O)C(CC(C)C)NC(=O)OCc1ccccc1)C(=O)C(=O)NCC(O)c1cccc(Oc2cccc(C(F)(F)F)c2)c1 (centres undefined) [[1-(1-{2-Hydroxy-2-[3-(3-trifluoromethyl-phenoxy)-phenyl]-ethylaminooxalyl}-propylcarbamoyl)-3-methyl-butyl]-carbamic acid benzyl ester] |
| 46 nM | CCC(NC(=O)C(CC(C)C)NC(=O)OCc1ccccc1)C(=O)C(=O)NCCc1ccc(OC)cc1 (centres undefined) [(1-{1-[2-(4-Methoxy-phenyl)-ethylaminooxalyl]-propylcarbamoyl}-3-methyl-butyl)-carbamic acid benzyl ester] |
| 480 nM | CCNC(=O)C(=O)C(CC)NC(=O)C(CC(C)C)NC(=O)c1cnccn1 (centres undefined) [Pyrazine-2-carboxylic acid [1-(1-ethylaminooxalyl-propylcarbamoyl)-3-methyl-butyl]-amide] |
| 51 nM | CCC(NC(=O)C(CC(C)C)NC(=O)OCc1ccccc1)C(=O)C(=O)NCCCCCO (centres undefined) [{1-[1-(5-Hydroxy-pentylaminooxalyl)-propylcarbamoyl]-3-methyl-butyl}-carbamic acid benzyl ester] |
| 110 nM | CCC(NC(=O)C(CC(C)C)NC(=O)OCc1ccccc1)C(=O)C(=O)NCc1ccncc1 (centres undefined) [{3-Methyl-1-[1-(pyridin-4-ylmethyl)-aminooxalyl]-propylcarbamoyl}-butyl)-carbamic acid benzyl ester] |
| 60 nM | CCC(NC(=O)C(CC(C)C)NC(=O)OCc1ccccc1)C(=O)C(=O)NCCc1ccc(O)cc1 (centres undefined) [(1-{1-[2-(4-Hydroxy-phenyl)-ethylaminooxalyl]-propylcarbamoyl}-3-methyl-butyl)-carbamic acid benzyl ester] |
| 240 nM | CC(C)CC(NC(=O)OCc1ccccc1)C(=O)NC(Cc1ccccc1)C(=O)C(=O)NCC(O)c1ccc(OCc2ccccc2)cc1 (centres undefined) [(1-{1-Benzyl-2-[2-(4-benzyloxy-phenyl)-2-hydroxy-ethylcarbamoyl]-2-oxo-ethylcarbamoyl}-3-methyl-butyl)-carbamic acid benzyl ester] |
| 170 nM | CCC(NC(=O)C(CC(C)C)NC(=O)OCc1ccccc1)C(=O)C(=O)NCC(O)c1cccc2ccccc12 (centres undefined) [{1-[1-(2-Hydroxy-2-naphthalen-1-yl-ethylaminooxalyl)-propylcarbamoyl]-3-methyl-butyl}-carbamic acid benzyl ester] |
